Assay [1] relates to P. falciparum stage III-IV gametocytes. Briefly: Gametocyte viability assay. It counts as cell-based, Plasmodium falciparum.
The test system of assay [2] is P. falciparum NF54 strain expressing a Nanoluciferase reporter. Briefly: Asexual replication stage-specificity assay, nanoluciferase readout. It counts as cell-based, Plasmodium falciparum. Particulars: ring-synchronized; 5 µM KNX-115, 1 µM DHA. The method in brief:
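NF54-ENL nanoluciferase reporter parasites were synchronized at the ring stage and treated with test compound. Vehicle (0.1% DMSO) and 1 µM dihydroartemisinin served as controls. Nanoluciferase activity was followed over time and compared with the control cultures.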

Assay [3] has as its target T1, full-length PfMyoA (Plasmodium falciparum, UniProt Q8IDR3).
T1 sequence (Q8IDR3 1-818): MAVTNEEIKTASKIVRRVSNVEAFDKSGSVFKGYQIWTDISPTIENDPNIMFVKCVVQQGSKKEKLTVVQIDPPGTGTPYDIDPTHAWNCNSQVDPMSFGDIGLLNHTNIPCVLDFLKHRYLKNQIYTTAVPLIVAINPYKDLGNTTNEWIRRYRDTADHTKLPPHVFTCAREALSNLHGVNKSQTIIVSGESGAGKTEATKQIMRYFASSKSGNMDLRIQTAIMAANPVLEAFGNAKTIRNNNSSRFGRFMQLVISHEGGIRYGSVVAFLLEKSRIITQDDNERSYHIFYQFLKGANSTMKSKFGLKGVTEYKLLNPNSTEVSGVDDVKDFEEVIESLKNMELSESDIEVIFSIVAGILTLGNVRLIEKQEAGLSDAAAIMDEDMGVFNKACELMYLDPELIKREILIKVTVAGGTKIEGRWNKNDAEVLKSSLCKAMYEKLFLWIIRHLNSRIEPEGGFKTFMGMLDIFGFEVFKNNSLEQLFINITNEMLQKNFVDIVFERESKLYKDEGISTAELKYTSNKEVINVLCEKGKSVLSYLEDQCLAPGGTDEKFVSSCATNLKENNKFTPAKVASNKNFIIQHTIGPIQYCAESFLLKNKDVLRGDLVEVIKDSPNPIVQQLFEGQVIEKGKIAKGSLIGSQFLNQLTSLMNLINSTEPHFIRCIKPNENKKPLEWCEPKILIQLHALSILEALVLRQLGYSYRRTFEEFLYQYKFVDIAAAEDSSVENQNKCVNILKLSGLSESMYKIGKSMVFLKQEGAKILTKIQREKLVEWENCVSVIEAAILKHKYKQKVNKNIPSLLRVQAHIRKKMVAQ
T1 sequence (Q8IJM4 1-134 partner): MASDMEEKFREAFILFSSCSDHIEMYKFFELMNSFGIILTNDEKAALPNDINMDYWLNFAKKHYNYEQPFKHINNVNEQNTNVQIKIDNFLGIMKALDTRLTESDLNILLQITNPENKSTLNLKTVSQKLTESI
T1 sequence (Q8I4W8 1-204 partner): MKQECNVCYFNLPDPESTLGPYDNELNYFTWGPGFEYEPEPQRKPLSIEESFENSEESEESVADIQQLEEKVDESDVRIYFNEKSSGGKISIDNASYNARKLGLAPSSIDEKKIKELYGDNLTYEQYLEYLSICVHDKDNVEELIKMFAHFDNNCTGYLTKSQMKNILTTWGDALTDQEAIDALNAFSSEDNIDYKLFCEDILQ
Briefly: Actin-activated PfMyoA ATPase assay. The following applies: read-out: IC50, actin-activated myosin ATPase, 15 µM actin. The class given is biochemical.

Assay [4] deals with P. falciparum isolates from the Brazilian Western Amazon. Briefly: Ex vivo schizont maturation test on patient isolates. It counts as cell-based. The following applies: Plasmodium falciparum, in Homo sapiens, read-out: median EC50. The gist of the method: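 Isolates came from monoinfected patients in Porto Velho, Rondônia, and were exposed to test compound. Thick films were stained with 5% Giemsa and schizonts counted. Counts were normalized to drug-free controls to calculate EC50.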

Assay [5] relates to P. falciparum 3D7. Briefly: Parasite reduction ratio. The class given is cell-based, Plasmodium falciparum. The following applies: 10X IC50 of each compound. The gist of the method:
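Parasite reduction ratio followed an established protocol, with each compound held at a fixed multiple of its potency. Parasite regrowth was detected by P. falciparum LDH assay. Data are mean ± SD.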

Consider `C[C@H]1[C@@H](O)O[C@@H]2O[C@@]3(C)CC[C@H]4[C@H](C)CC[C@@H]1[C@@]24OO3` [DHA, dihydroartemisinin], for which the “effect on gametocyte viability” value in assay [1] is on record as “showed inhibition”. Further, the “parasite replication over time (luciferase activity)” value in assay [2] was “rapid killing of the parasites”. Consider `COc1ccc(C2(NCc3c[nH]nc3-c3cccs3)CC2)cc1` [KNX-002], for which the IC50 (in general, the point on the concentration scale where inhibition reaches its midpoint) in assay [3] turned out to be 400 ± 100 nM. For the molecule `C[C@H]1[C@H](OC(=O)CCC(=O)O)O[C@@H]2O[C@@]3(C)CC[C@H]4[C@H](C)CC[C@@H]1[C@@]24OO3` [artesunate], the EC50 – broadly, the concentration needed to bring the measured effect to its halfway point – in assay [4] turned out to be 3.5 nM. Still for that read-out and setting: with `CCN(CC)CCCC(C)Nc1ccnc2cc(Cl)ccc12` (stereo not drawn) [chloroquine] the figure was 1260 nM. For the molecule `CCc1nc(N)nc(N)c1-c1ccc(Cl)cc1` [pyrimethamine], the lag before killing in assay [5] came to 24 h.

For the origin of these results see article PMC13416249 (Proceedings of the National Academy of Sciences of the …, 2026).
